Results on 8 compounds are retold here after ChEMBL document CHEMBL4364256, “Design, synthesis and biological evaluation of antimicrobial diarylimine and -amine compounds targeting the interaction between the bacterial NusB and NusE proteins” (Eur J Med Chem, 2019).

In brackets after ≈: the same amount, converted by molar mass.

The nature of test [1]: microbe, parasite or virus in culture. Particulars: Enterobacter cloacae, ATCC 13047, 20 h.
The subject of test [2] is Staphylococcus aureus. The test can be described thus: microbe, parasite or virus in culture. Particulars: ATCC 29213, 20 h.
A further test deals with Enterococcus faecium. The test can be described thus: Antimicrobial activity against Enterococcus faecium ATCC 19433 incubated for 20 hrs by microdilution method. Particulars: ATCC 19433, 20 h. The format is functional. In a few lines:
(§1)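 Broth microdilution MIC testing done following CLSI guidelines.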
A general note: In broth dilution the organism is exposed to a series of concentrations in liquid medium.

The test system of the next test is Pseudomonas aeruginosa. Kind of test: Antimicrobial activity against Pseudomonas aeruginosa ATCC 27853 incubated for 20 hrs by microdilution method. The format is functional. Particulars: ATCC 27853, 20 h. Summed up:
as §1

The subject of test [3] is Staphylococcus aureus. Kind of test: microbe, parasite or virus in culture. The following applies: ATCC 25923, 20 h.
For the next test, the system named is Streptococcus pneumoniae. Kind of test: Antimicrobial activity against Streptococcus pneumoniae ATCC 49619 incubated for 20 hrs by microdilution method. The format is functional. The following applies: ATCC 49619, 20 h. Summed up:
as §1

In the next test the test system is Acinetobacter baumannii. Kind of test: Antimicrobial activity against Acinetobacter baumannii ATCC 19606 incubated for 20 hrs by microdilution method. Particulars: ATCC 19606 = CIP 70.34 = JCM 6841, 20 h. The format is functional. In a few lines: as §1
Another test has as its system Bacillus subtilis. The test can be described thus: Inhibition of N-terminal LgBiT-fused Bacillus subtilis NusB expressed in Escherichia coli BL21(DE3)pLysS interaction with C- terminal SmBiT-fused Bacillus subtilis NusE expressed in Escherichia coli BL21(DE3)pLysS at 100 uM preincubated for 10 mins followed by NusE addition and measured after 10 mins by nano-glo luciferase assay relative to control. In a few lines: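 NusB and NusE were mixed 1:1 at 1 µM in PBS, with compound at 100 µM. The read-out was percent inhibition of the NusB-NusE interaction.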

As for `C#Cc1cccc(NCc2cc(C(=O)OC)ccc2O)c1`, the MIC in test [1] is above 256 µg/mL; with Staphylococcus aureus [2] it was 16 µg/mL (≈ 56.9 µM); in the test with Enterococcus faecium, 32 µg/mL (≈ 114 µM); in the test on Pseudomonas aeruginosa it was above 256 µg/mL; in the test on Staphylococcus aureus [3], 32 µg/mL (≈ 114 µM); with Streptococcus pneumoniae, 8 µg/mL (≈ 28.4 µM). In the test with Acinetobacter baumannii, this compound showed an MIC above 256 µg/mL. The inhibition (as a rule, the relative decrease from the control value, in per cent) in the test with Bacillus subtilis stood at 57.1%.

`C#Cc1cccc(NCc2cc(F)ccc2O)c1`: the MIC in test [1] was above 256 µg/mL; against Staphylococcus aureus [2], 32 µg/mL (≈ 133 µM); with Enterococcus faecium, 32 µg/mL (≈ 133 µM); with Pseudomonas aeruginosa, above 256 µg/mL; against Staphylococcus aureus [3], 32 µg/mL (≈ 133 µM); against Streptococcus pneumoniae, 16 µg/mL (≈ 66.3 µM). The compound further returned an MIC with Acinetobacter baumannii of 128 µg/mL (≈ 531 µM). In the test on Bacillus subtilis, the inhibition came out at 61.8%.

For the compound `C#Cc1cccc(/N=C/c2ccc([N+](=O)[O-])cc2O)c1`, the MIC was above 256 µg/mL in test [1]; 256 µg/mL (≈ 961 µM) against Staphylococcus aureus [2]; above 256 µg/mL against Enterococcus faecium; above 256 µg/mL in the test on Pseudomonas aeruginosa; 64 µg/mL (≈ 240 µM) with Staphylococcus aureus [3]; 128 µg/mL (≈ 481 µM) in the test on Streptococcus pneumoniae. Moreover, the MIC against Acinetobacter baumannii was above 256 µg/mL. The compound also registered an inhibition in the test with Bacillus subtilis of 46.7%.

As for `C#Cc1cccc(/N=C/c2cc(C(=O)OC)ccc2O)c1`, the MIC in test [1] is above 256 µg/mL; with Staphylococcus aureus [2] it was above 256 µg/mL; in the test with Enterococcus faecium it was above 256 µg/mL; with Pseudomonas aeruginosa, 256 µg/mL (≈ 917 µM); against Staphylococcus aureus [3] it was 128 µg/mL (≈ 458 µM); in the test on Streptococcus pneumoniae, 128 µg/mL (≈ 458 µM). For the same compound, the MIC in the test with Acinetobacter baumannii was found to be 64 µg/mL (≈ 229 µM). In the test with Bacillus subtilis, the inhibition came out at 41.4%.

Consider `C#Cc1cccc(NCc2cc(OC)ccc2O)c1`, for which the MIC in test [1] was above 256 µg/mL; in the test on Staphylococcus aureus [2], 32 µg/mL (≈ 126 µM); in the test on Enterococcus faecium, 64 µg/mL (≈ 253 µM); against Pseudomonas aeruginosa, above 256 µg/mL; with Staphylococcus aureus [3], 64 µg/mL (≈ 253 µM); in the test on Streptococcus pneumoniae, 8 µg/mL (≈ 31.6 µM). This compound displayed an MIC against Acinetobacter baumannii above 256 µg/mL. This compound had an inhibition in the test with Bacillus subtilis of 58.3%.

Regarding `C#Cc1cccc(/N=C/c2cc(C#N)ccc2O)c1`, the MIC was above 256 µg/mL in test [1]; 64 µg/mL (≈ 260 µM) against Staphylococcus aureus [2]; 256 µg/mL (≈ 1040 µM) against Enterococcus faecium; above 256 µg/mL with Pseudomonas aeruginosa; 32 µg/mL (≈ 130 µM) in the test with Staphylococcus aureus [3]; 128 µg/mL (≈ 520 µM) against Streptococcus pneumoniae. Besides, the MIC against Acinetobacter baumannii is above 256 µg/mL. This compound also yielded an inhibition in the test on Bacillus subtilis of 61.3%.

As for `C#Cc1cccc(/N=C/c2cc(OC)ccc2O)c1`, the MIC (in test [1]; against Staphylococcus aureus [2]; against Enterococcus faecium; against Pseudomonas aeruginosa; with Staphylococcus aureus [3]; against Streptococcus pneumoniae) was above 256 µg/mL in each case. Further, the MIC against Acinetobacter baumannii amounted to 128 µg/mL (≈ 509 µM). Also, the inhibition in the test on Bacillus subtilis came to 29.3%.

With `C#Cc1cccc(NCc2cc([N+](=O)[O-])ccc2OC)c1`, the MIC (in test [1]; against Staphylococcus aureus [2]; in the test with Enterococcus faecium; against Pseudomonas aeruginosa; in the test with Staphylococcus aureus [3]; against Streptococcus pneumoniae) was above 256 µg/mL in each case. The MIC against Acinetobacter baumannii was above 256 µg/mL. The compound further displayed an inhibition in the test with Bacillus subtilis of 56.1%.
